Laboratory results: ChEMBL document CHEMBL1629527, “In vitro antifungal activities of bis(alkylpyridinium)alkane compounds against pathogenic yeasts and molds” (Antimicrob Agents Chemother, 2010)
In brackets after ≈: the same amount, converted by molar mass.

How the values were obtained:
[1] = tested on: Cryptococcus neoformans; assay: Antifungal activity against Cryptococcus neoformans after 24 to 72 hrs by broth microdilution method; type: functional
Summary of the method: (§1)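 Broth microdilution MIC per CLSI M27-A3 (yeasts) or M38-A2 (molds). RPMI 1640 with L-glutamine, without bicarbonate, buffered to pH 7.0 with 0.165 M MOPS. Final test range for the compounds was 0.175–87.5 μM. Incubation at 35°C with visual reading at 24–72 h. MIC was the lowest concentration giving 100% inhibition versus the growth control (azoles 50% or 100%, by organism). Each isolate was run in duplicate in two independent experiments.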

[2] = tested on: Cryptococcus gattii species complex; assay: Antifungal activity against Cryptococcus gattii after 24 to 72 hrs by broth microdilution method; type: functional, Cryptococcus bacillisporus; summary of the method: as §1
[3] = tested on: Candida albicans; assay: Antifungal activity against Candida albicans after 24 to 72 hrs by broth microdilution method; type: functional
Summary of the method: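 CLSI M27-A3 broth microdilution for yeasts in RPMI 1640 with L-glutamine and no bicarbonate, buffered with 0.165 M MOPS to pH 7.0. Compounds were dissolved in water and tested at 0.175–87.5 μM final, 35°C. MIC was read visually at 24–72 h as 100% inhibition versus growth control. For MFC, 30 μl from clear wells went onto SDA at 35°C for 48–72 h, reading the lowest concentration without colonies. Duplicates, two independent runs.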

[4] = tested on: Candida tropicalis; assay: Antifungal activity against Candida tropicalis after 24 to 72 hrs by broth microdilution method; type: functional; summary of the method: as §1
[5] = tested on: Nakaseomyces glabratus; assay: Antifungal activity against Candida glabrata after 24 to 72 hrs by broth microdilution method; type: functional; summary of the method: as §1
[6] = tested on: Candida parapsilosis; assay: Antifungal activity against Candida parapsilosis after 24 to 72 hrs by broth microdilution method; type: functional; conditions: Lodderomyces parapsilosis; summary of the method: as §1
[7] = tested on: Pichia kudriavzevii; assay: Antifungal activity against Candida krusei after 24 to 72 hrs by broth microdilution method; type: functional; summary of the method: as §1
[8] = tested on: Candida dubliniensis; assay: Antifungal activity against Candida dubliniensis after 24 to 72 hrs by broth microdilution method; type: functional; summary of the method: as §1
[9] = tested on: Meyerozyma guilliermondii; assay: Antifungal activity against Candida guilliermondii after 24 to 72 hrs by broth microdilution method; type: functional; summary of the method: as §1
[10] = tested on: Clavispora lusitaniae; assay: Antifungal activity against Candida lusitaniae after 24 to 72 hrs by broth microdilution method; type: functional; summary of the method: as §1

| SMILES | MIC [1] [µg/mL] | MIC50 [1] [µg/mL] | MIC90 [1] [µg/mL] | MIC [2] [µg/mL] | MIC50 [2] [µg/mL] | MIC90 [2] [µg/mL] | MIC [3] [µg/mL] | MIC50 [3] [µg/mL] | MIC90 [3] [µg/mL] | MIC [4] [µg/mL] | MIC50 [4] [µg/mL] | MIC90 [4] [µg/mL] | MIC [5] [µg/mL] | MIC50 [5] [µg/mL] | MIC90 [5] [µg/mL] | MIC [6] [µg/mL] | MIC50 [6] [µg/mL] | MIC90 [6] [µg/mL] | MIC [7] [µg/mL] | MIC50 [7] [µg/mL] | further results |
| --- | --- | --- | --- | --- | --- | --- | --- | --- | --- | --- | --- | --- | --- | --- | --- | --- | --- | --- | --- | --- | --- |
| C[C@@H]1[C@H](O)[C@@H](C)/C=C/C=C/C=C/C=C/C=C/C=C/C=C/[C@H](O[C@@H]2O[C@H](C)[C@@H](O)[C@H](N)[C@@H]2O)C[C@@H]2O[C@](O)(C[C@@H](O)C[C@@H](O)[C@H](O)CC[C@@H](O)C[C@@H](O)CC(=O)O[C@H]1C)C[C@H](O)[C@H]2C(=O)O [AMPHOTERICIN B] | 0.19 (≈ 0.206 µM) | 0.25 (≈ 0.271 µM) | 0.5 (≈ 0.541 µM) | 0.19 (≈ 0.206 µM) | 0.25 (≈ 0.271 µM) | 0.25 (≈ 0.271 µM) | 0.2 (≈ 0.216 µM) | 0.25 (≈ 0.271 µM) | 0.5 (≈ 0.541 µM) | 0.22 (≈ 0.238 µM) | 0.25 (≈ 0.271 µM) | 0.5 (≈ 0.541 µM) | 0.18 (≈ 0.195 µM) | 0.125 (≈ 0.135 µM) | 0.25 (≈ 0.271 µM) | 0.28 (≈ 0.303 µM) | 0.25 (≈ 0.271 µM) | 0.5 (≈ 0.541 µM) | 0.22 (≈ 0.238 µM) | 0.25 (≈ 0.271 µM) | MIC90 [7]: 0.5 µg/mL (≈ 0.541 µM); MIC [8]: 0.1 µg/mL (≈ 0.108 µM); MIC50 [8]: 0.125 µg/mL (≈ 0.135 µM); MIC90 [8]: 0.125 µg/mL (≈ 0.135 µM); MIC [9]: 0.15 µg/mL (≈ 0.162 µM); MIC50 [9]: 0.125 µg/mL (≈ 0.135 µM); MIC90 [9]: 0.25 µg/mL (≈ 0.271 µM); MIC [10]: 0.12 µg/mL (≈ 0.13 µM); MIC50 [10]: 0.125 µg/mL (≈ 0.135 µM); MIC90 [10]: 0.25 µg/mL (≈ 0.271 µM) |
| CCC(C)n1ncn(-c2ccc(N3CCN(c4ccc(OCC5COC(Cn6cncn6)(c6ccc(Cl)cc6Cl)O5)cc4)CC3)cc2)c1=O (stereo not given) [ITRACONAZOLE] | 0.06 (≈ 0.085 µM) | 0.06 (≈ 0.085 µM) | 0.125 (≈ 0.177 µM) | 0.07 (≈ 0.0992 µM) | 0.06 (≈ 0.085 µM) | 0.125 (≈ 0.177 µM) | 0.07 (≈ 0.0992 µM) | 0.04 (≈ 0.0567 µM) | 0.09 (≈ 0.128 µM) | 0.11 (≈ 0.156 µM) | 0.125 (≈ 0.177 µM) | 0.25 (≈ 0.354 µM) | 1.15 (≈ 1.63 µM) | 0.5 (≈ 0.709 µM) | 16 (≈ 22.7 µM) | 0.07 (≈ 0.0992 µM) | 0.06 (≈ 0.085 µM) | 0.125 (≈ 0.177 µM) | 0.33 (≈ 0.468 µM) | 0.25 (≈ 0.354 µM) | MIC90 [7]: 0.5 µg/mL (≈ 0.709 µM); MIC [8]: 0.028 µg/mL (≈ 0.0397 µM); MIC50 [8]: 0.03 µg/mL (≈ 0.0425 µM); MIC90 [8]: 0.06 µg/mL (≈ 0.085 µM); MIC [9]: 0.5 µg/mL (≈ 0.709 µM); MIC50 [9]: 0.5 µg/mL (≈ 0.709 µM); MIC90 [9]: 1 µg/mL (≈ 1.42 µM); MIC [10]: 0.09 µg/mL (≈ 0.128 µM); MIC50 [10]: 0.06 µg/mL (≈ 0.085 µM); MIC90 [10]: 0.25 µg/mL (≈ 0.354 µM) |
| CC[C@@H]([C@H](C)O)n1ncn(-c2ccc(N3CCN(c4ccc(OC[C@@H]5CO[C@@](Cn6cncn6)(c6ccc(F)cc6F)C5)cc4)CC3)cc2)c1=O [POSACONAZOLE] | 0.07 (≈ 0.0999 µM) | 0.06 (≈ 0.0856 µM) | 0.125 (≈ 0.178 µM) | 0.04 (≈ 0.0571 µM) | 0.03 (≈ 0.0428 µM) | 0.06 (≈ 0.0856 µM) | 0.04 (≈ 0.0571 µM) | 0.02 (≈ 0.0285 µM) | 0.18 (≈ 0.257 µM) | 0.061 (≈ 0.087 µM) | 0.06 (≈ 0.0856 µM) | 0.25 (≈ 0.357 µM) | 1.23 (≈ 1.76 µM) | 1 (≈ 1.43 µM) | 8 (≈ 11.4 µM) | 0.049 (≈ 0.0699 µM) | 0.06 (≈ 0.0856 µM) | 0.06 (≈ 0.0856 µM) | 0.18 (≈ 0.257 µM) | 0.125 (≈ 0.178 µM) | MIC90 [7]: 0.25 µg/mL (≈ 0.357 µM); MIC [8]: 0.014 µg/mL (≈ 0.02 µM); MIC50 [8]: 0.008 µg/mL (≈ 0.0114 µM); MIC90 [8]: 0.03 µg/mL (≈ 0.0428 µM); MIC [9]: 0.14 µg/mL (≈ 0.2 µM); MIC50 [9]: 0.125 µg/mL (≈ 0.178 µM); MIC90 [9]: 0.25 µg/mL (≈ 0.357 µM); MIC [10]: 0.015 µg/mL (≈ 0.0214 µM); MIC50 [10]: 0.016 µg/mL (≈ 0.0228 µM); MIC90 [10]: 0.03 µg/mL (≈ 0.0428 µM) |
